Laboratory results: ChEMBL document CHEMBL1125493, “HIV-1 neutralization and tumor cell proliferation inhibition in vitro by simplified analogues of pyrido[4,3,2-mn]thiazolo[5,4-b]acridine marine alkaloids” (J Med Chem, 1992)

Assays:
COLO 320DM [1] = assay: COLO 320DM colon tumor cell proliferation inhibition by the compound in vitro at a concentration of 0.7 uM.; assay type: functional, Homo sapiens
Summary of the method: (§1)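 Tumor cells grown in RPMI-1640 in 1% agar with 5% fetal bovine serum, exposed to set compound concentrations for 1 week. Viability scored against a control given distilled water in place of drug. 5-fluorouracil served as reference cytotoxic drug. Reported as concentration-dependent cell survival.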

[2] = Calu3 lung tumor cell proliferation inhibition by the compound in vitro at a concentration of 7.0 uM.; assay type: functional, Homo sapiens; summary of the method: as §1
COLO 320DM [3] = assay: COLO 320DM colon tumor cell proliferation inhibition by the compound in vitro at a concentration of 70 uM.; assay type: functional, Homo sapiens; summary of the method: as §1
COLO 320DM [4] = assay: COLO 320DM colon tumor cell proliferation inhibition by the compound in vitro at a concentration of 7.0 uM.; assay type: functional, Homo sapiens; summary of the method: as §1
[5] = Calu3 lung tumor cell proliferation inhibition by the compound in vitro at a concentration of 70 uM.; assay type: functional, Homo sapiens; summary of the method: as §1
MCF7 [6] = assay: […] breast tumor cell proliferation inhibition by the compound in vitro at a concentration of 0.7 uM.; assay type: functional, Homo sapiens; summary of the method: as §1
MCF7 [7] = assay: […] breast tumor cell proliferation inhibition by the compound in vitro at a concentration 70 of uM; assay type: functional, Homo sapiens; summary of the method: as §1
[8] = Calu3 lung tumor cell proliferation inhibition by the compound in vitro at a concentration of 0.7 uM.; assay type: functional, Homo sapiens; summary of the method: as §1
MCF7 [9] = assay: […] breast tumor cell proliferation inhibition by the compound in vitro at a concentration 7.0 of uM; assay type: functional, Homo sapiens; summary of the method: as §1
[10] = system: Human immunodeficiency virus 1; assay: Protection of MT-4 lymphocytes by the compound against HIV-1 infectivity in vitro at a concentration of 0.016 ug/mL (0.00006 uM/mL); assay type: functional
Summary of the method: (§2)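 Virus (HIV-1 Molt IIIB, ~2 × 10^4 TCID50) preincubated with compound 1 h at 37 °C, 5% CO2. Then added to MT-4 cells (5 × 10^5 cells/well) and cultured at 37 °C. Trypan blue viability counts taken on days 4 and 7, triplicate at each concentration. Controls were infected and uninfected cells. Reported as % viable (surviving) MT-4 cells.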

[11] = system: Human immunodeficiency virus 1; assay: Protection of MT-4 lymphocytes by the compound against HIV-1 infectivity in vitro at a concentration of 0.008 ug/mL (0.00003 uM/mL); assay type: functional; summary of the method: as §2
[12] = system: Human immunodeficiency virus 1; assay: microbe, parasite or virus in culture
[13] = system: Human immunodeficiency virus 1; assay: Protection of MT-4 lymphocytes by the compound against HIV-1 infectivity in vitro at a concentration of 0.032 ug/mL ([…] uM/mL); assay type: functional; summary of the method: as §2
[14] = system: Human immunodeficiency virus 1; assay: Inhibitory effect against HIV-1 induced cytopathic effects(HIV-1 neutralization) in MT-4 lymphocytes at a concentration of 100 ug/mL (0.2000 uM/mL).; assay type: functional
Summary of the method: (§3)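 HIV-1 Molt IIIB (~2 × 10^4 TCID50 in 100 μL) preincubated 1 h at 37 °C with a single compound dose, then added to MT-4 cells (5 × 10^5 cells/well, 1 mL). Cultured at 37 °C, 5% CO2. Viable cells counted by trypan blue exclusion on days 4 and 7. Triplicates; % viable cells. Controls: infected cells (positive), uninfected cells (negative).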

MT4 [15] = assay: Cytotoxic effect in cultured MT-4 lymphocytes at a concentration of 10 ug/mL (0.0200 uM/mL).; assay type: functional, Homo sapiens
Summary of the method: (§4)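 MT-4 cells at 5 × 10^4 cells/well, 1 mL total, cultured with compound diluted in RPMI 1640 with 10% FBS, 10 mM HEPES, penicillin/streptomycin and 2 mM glutamine, at 37 °C under 5% CO2. Viability was scored by trypan blue exclusion on days 4 and 7, in triplicate, as % viable cells.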

MT4 [16] = assay: Cytotoxic effect in cultured MT-4 lymphocytes at a concentration of 2 ug/mL (0.0040 uM/mL).; assay type: functional, Homo sapiens; summary of the method: as §4
MT4 [17] = assay: Cytotoxic effect in cultured MT-4 lymphocytes at a concentration of 100 ug/mL (0.2000 uM/mL).; assay type: functional, Homo sapiens; summary of the method: as §4
[18] = system: Human immunodeficiency virus 1; assay: Inhibitory effect against HIV-1 induced cytopathic effects(HIV-1 neutralization) in MT-4 lymphocytes at a concentration of 100 ug/mL (0.2900 uM/mL).; assay type: functional; summary of the method: as §3
MT4 [19] = assay: Cytotoxic effect in cultured MT-4 lymphocytes at a concentration of 100 ug/mL (0.2900 uM/mL).; assay type: functional, Homo sapiens; summary of the method: as §4
[20] = system: Human immunodeficiency virus 1; assay: Inhibitory effect (100 uM) against HIV-1 in human peripheral blood monocyte cells(PBMC) (EC50 ->34.5 ug/mL); assay type: functional
MT4 [21] = assay: Cytotoxic effect in cultured MT-4 lymphocytes at a concentration of 10 ug/mL (0.0290 uM/mL).; assay type: functional, Homo sapiens; summary of the method: as §4
MT4 [22] = assay: Cytotoxic effect in cultured MT-4 lymphocytes at a concentration of 2 ug/mL (0.0060 uM/mL).; assay type: functional, Homo sapiens; summary of the method: as §4

**Q.** What does the source list for `O=c1[nH]cc(F)c(=O)[nH]1` [FLUOROURACIL]?
**A.** Viability (COLO 320DM [1]): 79%; Viability [2]: 32%; Viability (COLO 320DM [3]): 2%; Viability (COLO 320DM [4]): 5%; Viability [5]: 17%; Viability (MCF7 [6]): 29%; Viability (MCF7 [7]): 5%; Viability [8]: 80%; Viability (MCF7 [9]): 10%

**Q.** Which Survival [10] does the source give for `Cc1cn([C@H]2C[C@H](N=[N+]=[N-])[C@@H](CO)O2)c(=O)[nH]c1=O` [ZIDOVUDINE] here?
**A.** The Survival was 79.4%.

**Q.** And the Survival [11]?
**A.** The Survival was 74.3%.

**Q.** And the EC50 [12]?
**A.** The EC50 was 4 nM.

**Q.** And the Survival [13]?
**A.** The Survival was 78.3%.

**Q.** With `CCN(CC)CCCC(C)Nc1c2ccc(Cl)cc2nc2ccc(OC)cc12.Cl.Cl` (configuration not stated) [QUINACRINE DIHYDROCHLORIDE] as the compound, how does the Viability [14] read?
**A.** The Viability was 0%.

**Q.** What about the Viability (MT4 [15]) of the same compound?
**A.** The Viability was 88.2%.

**Q.** What about the Viability (MT4 [16]) of the same compound?
**A.** The Viability was 93.6%.

**Q.** And the Viability (MT4 [17])?
**A.** The Viability was 82.1%.

**Q.** With `Nc1nc2cc3c(O)c4ccccc4nc3cc2[nH]1` as the compound, how does the Viability [18] read?
**A.** The Viability was 12.5%.

**Q.** And the Viability (MT4 [19])?
**A.** Its Viability is 81.5%.

**Q.** And the Inhibition [20]?
**A.** Its Inhibition is 33%.

**Q.** What about the Viability (MT4 [21]) of the same compound?
**A.** Its Viability is 88.8%.

**Q.** And the Viability (MT4 [22])?
**A.** Its Viability is 90%.
